Consider 2 molecules from ChEMBL document CHEMBL5252546, “Salutaxel, a Conjugate of Docetaxel and a Muramyl Dipeptide (MDP) Analogue, Acts as Multifunctional Prodrug That Inhibits Tumor Growth and Metastasis” (J Med Chem, 2018).

The nature of data set [1]: Prodrug conversion in mouse tumor implanted with mouse 4T1 cells assessed as AUC (0-t) of docetaxel at 4 mg/kg,iv measured upto 72 hrs. In kind it is ADME, organism-based, Neoplasm. On the set-up: time < 72 hrs, dose 4 mg/kg, route iv. The following applies: in vivo.
The target in the next data set is Cytochrome P450 2C19 (Homo sapiens, UniProt P33261). In words: Inhibition of CYP2C19 in human liver microsomes using probe substrate at 0.1 to 100 uM in presence of NADPH. The following applies: dose 0.1-100 µM. Format: ADME, Microsome.
Data set [2] can be described thus: Volume of distribution at steady state in rat at 2 mg/kg,iv measured upto 24 hrs. In kind it is ADME, organism-based. The note with it: in vivo, read-out: Vdss.
A short description of data set [3]: Toxicity in Beagle dog assessed as effect on respiratory intensity at 1 to 4 mg/kg,iv. Format: organism-based, Canis lupus familiaris. The following applies: in vivo, dose 1-4 mg/kg.
A short description of data set [4]: Prodrug conversion in mouse plasma implanted with mouse 4T1 cells assessed as Tmax of docetaxel at 4 mg/kg,iv measured upto 72 hrs. Format: ADME, organism-based. The following applies: in vivo.
Data set [5] can be described thus: Clearance in male rat at 4 mg/kg,iv measured upto 24 hrs. The note with it: in vivo. Format: ADME, organism-based. The procedure, abridged:
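Rats were given a single iv injection at 2, 4 or 8 mg/kg. Plasma parent drug and released docetaxel were followed over time. Cmax, Tmax, AUC, MRT, t1/2, CL and Vss were reported for males, females and all animals combined.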

The nature of data set [6]: Drug metabolism in rat feces assessed as metabolite MDA-205 formation at 4 mg/kg,iv measured after 24 hrs. Format: ADME, organism-based. The note with it: in vivo.
For data set [7], the system named is 4T1. In words: Antitumor activity against mouse 4T1 cells implanted in BALB/c mouse assessed as decrease in serum TIMP-1 level at 5 mg/kg,iv administrated once per week for 4 weeks by ELISA. In kind it is functional, organism-based. The procedure, abridged:
(§1)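 4T1 fat-pad model in BALB/c mice, iv 5–20 mg/kg once weekly for 4 weeks, with vehicle and naive groups; serum MMP9, TIMP-1, IL-6 and S100A9 measured by mouse ELISA kits.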

A short description of data set [8]: Stability in monkey plasma assessed as compound remaining at 1 uM incubated for 6 hrs. Format: ADME, cell-free, Macaca mulatta. The note with it: rhesus monkey.
The nature of data set [9]: AUC (0-infinity) in male rat at 4 mg/kg,iv measured upto 24 hrs. On the set-up: time < 24 hrs, dose 4 mg/kg, route iv. The following applies: in vivo. Format: ADME, organism-based. The procedure, abridged: (§2)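 Single iv dose: rats 2, 4 or 8 mg/kg by intravenous injection; Beagle dogs 1, 2 or 4 mg/kg by intravenous infusion. Plasma concentration–time data were analysed by sex and pooled. Reported parameters: Cmax, Tmax, AUC0−t, AUC0−∞, MRT0−∞, t1/2, CL, Vss, given as mean ± SD.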

Data set [10] is described as follows: Tmax in female Beagle dog at 1 mg/kg,iv measured upto 24 hrs. Format: ADME, organism-based, Canis lupus familiaris. The note with it: in vivo.
Another data set deals with NCI-H522. In words: Antiproliferative activity against human NCI-H522 cells assessed inhibition of cell growth incubated for 72 hrs by SRB assay. Format: functional, cell-based. The note with it: NCI-H522, 72 h.
The nature of data set [11]: Cmax in female Beagle dog at 2 mg/kg,iv measured upto 24 hrs. Format: ADME, organism-based, Canis lupus familiaris. Details: dose 2 mg/kg, time < 24 hrs, route iv. The note with it: in vivo. The procedure, abridged: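 Beagle dogs were given a single iv infusion at 1, 2 or 4 mg/kg. Plasma parent drug and released docetaxel were followed over time. Cmax, Tmax, AUC, MRT, t1/2, CL and Vss were reported by sex and for all dogs combined.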

Data set [12] in a line: AUC (0-infinity) in rat at 8 mg/kg,iv measured upto 24 hrs. Format: ADME, organism-based. The note with it: in vivo. On the set-up: time < 24 hrs, dose 8 mg/kg, route iv. The procedure, abridged:
as §2

Data set [13] in a line: Drug metabolism in rat plasma assessed as metabolite MDA-205 formation at 4 mg/kg,iv measured after 24 hrs. Format: ADME, organism-based. The following applies: in vivo.
A further data set relates to KM12. Put plainly: Antiproliferative activity against human KM12 cells assessed inhibition of cell growth incubated for 72 hrs by SRB assay. Format: functional, cell-based. The note with it: KM12, 72 h.
Data set [14] can be described thus: Drug concentration in rat brain at 4 mg/kg,iv measured after 24 hrs. The note with it: in vivo. Format: ADME, organism-based. The procedure, abridged: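 Rats received 4 mg/kg iv. Parent drug and released docetaxel were assayed in tissues and plasma from the first sampling at 0.25 h to 24 h. The lower limit of quantitation was 200 ng/g.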
Data set [15] in a line: Volume of distribution at steady state in Beagle dog at 4 mg/kg,iv measured upto 24 hrs. The following applies: in vivo, read-out: Vdss. In kind it is ADME, organism-based, Canis lupus familiaris.
Data set [16] can be described thus: Prodrug conversion in mouse plasma implanted with mouse 4T1 cells assessed as MRT of docetaxel at 4 mg/kg,iv measured upto 72 hrs. In kind it is ADME, organism-based. The following applies: in vivo.
The nature of data set [17]: Plasma protein binding in human plasma incubated for 4 hrs. In kind it is ADME, cell-free. The following applies: read-out: PPB (converted).
Data set [18] is described as follows: Toxicity in Beagle dog assessed as effect on gastrointestinal tract at 3 to 18 mg/kg,iv measured upto 24 hrs. Format: organism-based, Canis lupus familiaris. The following applies: in vivo, dose 3-18 mg/kg.
Data set [19] can be described thus: Toxicity in BALB/c mouse xenografted with human HCT-116 cells assessed as body weight loss at 10 mg/kg,iv administrated once per week for 3 weeks. In kind it is organism-based. The following applies: in vivo, 504 h.
For data set [20], the system named is 4T1. In words: Antitumor activity against mouse 4T1 cells implanted in BALB/c mouse assessed as decrease in serum S100A9 level at 20 mg/kg,iv administrated once per week for 4 weeks by ELISA. In kind it is functional, organism-based. Put shortly:
as §1

Data set [21] in a line: Tmax in male rat at 2 mg/kg,iv measured upto 24 hrs. Format: ADME, organism-based. The note with it: in vivo.
A short description of data set [22]: Tmax in rat at 2 mg/kg,iv measured upto 24 hrs. Format: ADME, organism-based. The note with it: in vivo.
The nature of data set [23]: Half life in mouse tumor implanted with mouse 4T1 cells at 5.7 mg/kg,iv measured upto 72 hrs. Format: ADME, organism-based, Neoplasm.
For data set [24], the system named is 4T1. In words: Antitumor activity against mouse 4T1 cells implanted in BALB/c mouse assessed as decrease in tumor MMP2 expression level at 5.7 mg/kg,iv administrated once per week for 4 weeks in presence of MDA-205 by western blot assay. In kind it is functional, organism-based. The procedure, abridged:
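4T1 cells injected into mammary fat pads of BALB/c mice. Saline vehicle or test article given iv once weekly for 4 weeks. Spleen, lung and tumor lysates immunoblotted for MMP2/MMP9 with β-actin as loading control. Bands averaged over five mice per group, representative of two independent experiments.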

Data set [25] in a line: Toxicity in BALB/c mouse xenografted with human A549/Taxol cells assessed as body weight loss at 5.7 mg/kg,iv administrated once per week for 3 weeks. In kind it is organism-based, A549/TR. The note with it: in vivo, 504 h. Put shortly:
(§3)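 Nude BALB/c nu/nu mice received subcutaneous human tumour cells into the right flank. Dosing started at mean tumour volume of 100–120 mm3, iv once weekly for 3 weeks; the taxane arm was an equimolar control. Body weight and overt side effects were monitored. Mean ± SEM, n = 8.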

Data set [26] deals with 4T1. In words: Antitumor activity against mouse 4T1 cells xenografted with BALB/c mouse assessed as inhibition of tumor growth at 5.7 mg/kg,iv administrated once per week for 4 weeks. In kind it is functional. The note with it: 4T1, 672 h. The procedure, abridged:
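4T1 cells injected into mammary fat pads of BALB/c mice. Dosing iv once per week for 4 weeks, saline vehicle; single-agent arms were given alone or with the peptide component (5b or 6). Endpoints were body weight, tumour volume, tumour weight, lung metastatic nodule count and lung metastasis score. Mean ± SEM, n = 10; ANOVA and Student's t test.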

The subject of data set [27] is 4T1. Put plainly: Antitumor activity against mouse 4T1 cells implanted in BALB/c mouse assessed as decrease in lung injury at 5.7 mg/kg,iv administrated once per week for 4 weeks in presence of compound 5b by H and E staining based assay. Format: functional, organism-based. The procedure, abridged: (§4)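 BALB/c mice bearing orthotopic mammary fat pad 4T1 tumors, dosed iv weekly for 4 weeks with saline vehicle as control. Lung sections stained with hematoxylin and eosin and examined by light microscopy at 40× for metastasis, inflammatory infiltration and alveolar wall thickening.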

A short description of data set [28]: Toxicity in BALB/c mouse xenografted with human A549/Taxol cells assessed as side effects at 5.7 mg/kg,iv administrated once per week for 3 weeks. In kind it is organism-based, A549/TR. The following applies: in vivo, 504 h. Put shortly: as §3
The subject of data set [29] is 4T1. In words: Antitumor activity against mouse 4T1 cells implanted in BALB/c mouse assessed as decrease in lung metastasis at 5.7 mg/kg,iv administrated once per week for 4 weeks by H and E staining based assay. In kind it is functional, organism-based. Put shortly:
as §4

The source made the active and inactive calls. No cut-off for these calls is given here.

Chain of Cytochrome P450 2C19 (P33261 whole entry): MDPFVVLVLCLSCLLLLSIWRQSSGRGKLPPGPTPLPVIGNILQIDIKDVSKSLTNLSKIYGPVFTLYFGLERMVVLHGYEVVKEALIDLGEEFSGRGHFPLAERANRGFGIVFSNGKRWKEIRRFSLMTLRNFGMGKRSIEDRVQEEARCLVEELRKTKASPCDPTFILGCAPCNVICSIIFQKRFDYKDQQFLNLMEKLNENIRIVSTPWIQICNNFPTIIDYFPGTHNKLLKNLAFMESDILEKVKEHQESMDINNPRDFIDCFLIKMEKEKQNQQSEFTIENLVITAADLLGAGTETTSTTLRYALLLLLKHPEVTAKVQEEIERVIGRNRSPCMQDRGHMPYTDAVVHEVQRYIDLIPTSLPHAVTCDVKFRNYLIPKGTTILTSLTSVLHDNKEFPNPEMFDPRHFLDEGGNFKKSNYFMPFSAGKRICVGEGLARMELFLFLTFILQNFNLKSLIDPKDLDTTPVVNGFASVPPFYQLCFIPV

In the case of `CC(=O)O[C@@]12CO[C@@H]1C[C@H](O)[C@@]1(C)C(=O)[C@H](O)C3=C(C)[C@@H](OC(=O)[C@H](OC(=O)CCC(=O)NCCCC[C@H](NC(=O)CC[C@@H](NC(=O)[C@H](C)NC(=O)/C=C/c4ccc(F)cc4Cl)C(N)=O)C(=O)O)[C@@H](NC(=O)OC(C)(C)C)c4ccccc4)C[C@@](O)([C@@H](OC(=O)c4ccccc4)[C@H]21)C3(C)C`, the AUCt in [1] was found to be 81 µM·h. Also, the “inhibition (INH)” value on Cytochrome P450 2C19 is recorded as “Not Active”. Moreover, the Vd amounted to 0.071 L/kg in data set [2] and 0.08 L/kg in data set [15]. Moreover, the Activity result is reported as “Non-Toxic” in [3], “Toxic” in data set [18] and “Non-Toxic” in [19]. Also, the Tmax in [4] was determined as 1.8 min; in data set [10], 30 min; in data set [21], 4.98 min; in data set [22] it was 4.98 min. The molecule further returned a clearance in data set [5] of 3.28 mL/min/kg. The Drug metabolism result in data set [6] and in data set [13] was “Metabolite_Detected” each time. The result in the data set on 4T1 [7] and in the data set on 4T1 [20] was Active. Further, the Stability entry in data set [8] was “Stable”. Moreover, the figures for the AUC(0-inf) in data set [9] and in [12] were 20800 ng·h/mL and 46100 ng·h/mL, respectively. Further, the IC50 in the data set on NCI-H522 and in the data set with KM12 was 16.3 nM each time. For the same molecule, the highest level in [11] (Cmax) was 14700 ng/mL. Further, the Drug uptake entry in [14] is listed as “Active”. Further, the MRT in [16] was found to be 52.8 min. Also, the fraction unbound at 4 h in data set [17] is 0.007.
`CC(=O)O[C@@]12CO[C@@H]1C[C@H](O)[C@@]1(C)C(=O)[C@H](O)C3=C(C)[C@@H](OC(=O)[C@H](O)[C@@H](NC(=O)OC(C)(C)C)c4ccccc4)C[C@@](O)([C@@H](OC(=O)c4ccccc4)[C@H]21)C3(C)C` [DOCETAXEL ANHYDROUS]: the half-life in data set [23] is 49.1 h. For the same molecule, the outcome in the data set on 4T1 [24] was inactive. Besides, the Activity entry in data set [25] and in data set [28] was “Non-Toxic” each time. Moreover, in the data set on 4T1 [26], the inhibition in vivo at 5.7 mg/kg is 19.6%. Also, the result in the data set on 4T1 [27] and with 4T1 [29] was Active.
